Bioassay records: PubChem, Sanford-Burnham Center for Chemical Genomics
Compounds with a hit are over-represented: about 2.3% of the library has one in this group of screens.
NadD inh: inhibitors of S. aureus NadD, primary screen, biochemical, colorimetric, uHTS. inhibition, % at 20 µM. actives 0.78% (n = 360,000). Nicotinate-nucleotide adenylyltransferase NadD (Staphylococcus aureus N315). purified NadD enzyme, colorimetric absorbance read-out; in the data active = inhibition above about 26%
Scp-1 inhibitor: Scp-1 phosphatase inhibitors, primary screen, biochemical, colorimetric, uHTS. Recombinant Scp1, phosphopeptide, malachite green phosphate absorbance. actives 0.88% (n = 340,000). inhibition, % at 20 µM;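 active = inhibition above about 50% at 20 µM, limit read from the data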
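Material – SCP-1 phosphatase catalytic domain, residues 76-261 · Buffer or medium – Acidic Tris acetate buffer with magnesium and detergent · Also added – Phospho 17-mer peptide substrate · Compound – single 20 µM dose, 1% DMSO · Times – 45 min room-temperature reaction, 5 min colour, 30 min stabiliser · Technique – Phosphate-binding colour reagent, absorbance read at 630 nm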
SUMO1 PPI mod: modulators of SUMO1 protein-protein interactions, primary screen, biochemical, uHTS. SUMO1 binding to a labelled peptide, TR-FRET, 1 h. Small ubiquitin-related modifier 1 (Homo sapiens), P63165. actives 0.33% (n = 360,000). inhibition, % at 20 µM. AID 602429, 2012; in the data active = inhibition above about 37%
LMPTP inh: LMPTP phosphatase inhibitors, primary screen, biochemical, fluorescence intensity, uHTS; Low molecular weight phosphotyrosine protein phosphatase (Homo sapiens), P24666; recombinant LMPTP-A, OMFP fluorogenic substrate; inhibition, % at 20 µM; actives 0.22% (n = 360,000);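 active = compounds that cut the enzyme signal by at least half of the control window in the single-dose screen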
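Assay system: LMPTP-A, protein tyrosine phosphatase of low molecular weight / Medium: pH 6.0 Bis-Tris buffer with DTT and Triton X-100 / Schedule: 50 min enzyme reaction at room temperature, protected from light / Measured by: endpoint fluorescence intensity from OMFP dephosphorylation / Read-out basis: % inhibition relative to no-enzyme and uninhibited control wells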
DNMT1 inh: human DNMT1 methyltransferase inhibitors, primary screen, biochemical, molecular beacon, fluorescence, HinP1I cleavage, uHTS; inhibition (reported as % activation of signal), % at 10 µM; actives 0.83% (n = 360,000); DNA (cytosine-5)-methyltransferase 1 (Homo sapiens), P26358; in the data active = inhibition above about 50%
STEP inh: STEP phosphatase inhibitors, primary screen, biochemical, fluorescence intensity, uHTS | Tyrosine-protein phosphatase non-receptor type 5 (Homo sapiens), P54829 | recombinant STEP, OMFP fluorogenic substrate | inhibition, % at 20 µM | actives 0.25% (n = 360,000);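 active = inhibition at 20 µM, scaled per plate between control wells, above about 37%, limit read from the data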
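System: STEP phosphatase, cell-free reaction; Buffer or medium: Bis-Tris pH 6.0 buffer with DTT, detergent; Incubation: 20 min at room temperature, dark; Measured by: fluorescence, 480/540 nm.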
Scp-1 conf: Scp-1 phosphatase inhibitors, retest, confirmation, biochemical, colorimetric, single concentration; recombinant SCP-1 catalytic domain, phosphate release, malachite green absorbance; inhibition, % at 20 µM; shares compounds with Scp-1 inhibitor; actives 61% (n = 2,500)
MG interference: colorimetric readout interference by compounds, confirmation, artefact control for Scp-1 inhibitor project, biochemical, single concentration | shares compounds with Scp-1 inhibitor | Colorimetric interference counterscreen, malachite green absorbance 630 nm | apparent inhibition (interference), % at 20 µM | 2,500 tested, under 10 active | AID 540313, 2011;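 note: compounds added after enzyme reaction finished so only phosphate colour detection is probed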
Scp-1 Tm shift: Scp-1 binding by thermal shift, confirmation, orthogonal assay for Scp-1 inhibitor project, biophysical, differential scanning fluorimetry | Recombinant SCP1, Sypro Orange thermal shift Tm | shares compounds with Scp-1 inhibitor | thermal shift relative to vanadate control, % at 40 µM | AID 540329, 2011 | actives 25% (n = 1,500);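 active = substances whose mean melting-temperature shift, as a percentage of the reference inhibitor's shift, reaches about 5.3%, limit read from the data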
Hits are given with their value; n = inactive; x = no result given.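 Rule for the calls, unless noted: active = inhibition of at least 30% at 20 µM; inactive = the rest.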

SMILES | NadD inh | Scp-1 inhibitor | SUMO1 PPI mod | LMPTP inh | DNMT1 inh | STEP inh | Scp-1 conf | MG interference | others
Cc1csc2ncc(C(=O)N3CCc4ccccc43)c(=O)n12 | n | n | n | n | n | n | x | x
Cc1csc2ncc(C(=O)N3CCCc4ccccc43)c(=O)n12 | n | 87.3 | n | n | n | n | n | n
COc1cc(/C=C(\C#N)C(=O)Nc2cccc(C(=O)O)c2)ccc1OCc1ccc(F)cc1 | n | 56 | n | n | n | n | n | n
O=C(NNC(=O)c1ccc(Cl)cc1Cl)c1ccc2ccccc2c1 | n | n | n | n | n | n | n | n
O=C(O)c1ccc(OS(=O)(=O)c2ccc(Cl)s2)c(Cl)c1 | n | n | n | n | n | n | x | x
CCCCn1nnnc1C1(C)CCC(=O)N1CC(F)(F)F (centres undefined) | n | x | n | n | x | x | x | x
COCCCNc1nc2nonc2nc1N(C)CC1CCCN1C (centres undefined) | n | n | n | n | n | n | x | x
CC(=O)N1CCC(=NNc2ccnc3cc(Cl)ccc23)CC1 | n | n | n | n | n | n | x | x
Cn1c(N)c(C(=O)COC(=O)Cc2cccs2)c(=O)n(C)c1=O | n | n | n | n | n | n | x | x
CN(/N=C/c1ccncc1)C1=NCCN1 | n | 85 | n | n | n | n | n | n
CCOc1ccc(C(=O)Nc2ccc(-c3cc4ccccc4oc3=O)c(C)c2)cc1[N+](=O)[O-] | n | 60.1 | n | n | n | n | 41.2 | n | Scp-1 Tm shift=n
COc1cccc(-c2nnn(CC(=O)N(CC(C)C)C3CCS(=O)(=O)C3)n2)c1 (centres undefined) | n | n | n | n | n | n | x | x
CC(=O)c1nnn(-c2ccccc2C#N)c1C | n | 65.3 | n | n | n | n | n | n
O=C(CCN1C(=O)S/C(=C\c2ccc(Cl)cc2)C1=O)Nc1ccc(C(=O)O)cc1 | n | 80.0 | n | n | n | n | 72.1 | n | Scp-1 Tm shift=n
C[C@H](CO)N1C[C@H](C)[C@@H](CN(C)C(=O)Nc2ccc3c(c2)OCO3)Oc2c(NC(=O)c3ccncc3)cccc2C1=O | n | 55.8 | n | n | n | n | n | n
CCOC(=O)[C@]12CCC=C1N(Cc1ccc3c(c1)OCO3)C(=O)[C@H](CC(=O)NCCC(C)C)C2 | n | x | n | n | x | x | x | x
Cc1ccccc1/C=C/c1cc[n+](C)cc1 | n | 58.3 | n | n | n | n | n | n
O=S(=O)(c1ccc2ccccc2c1)N1CCOCC1 | n | n | n | n | n | n | x | x
COc1ccc(Cl)cc1S(=O)(=O)NCc1cccnc1 | n | 60 | n | n | n | n | n | n
Cc1ccc2nc(SCC(=O)Nc3ccc(Br)cc3)nc(=O)n2c1 | n | 60.0 | n | n | n | n | n | n
CCCCNC(=O)C(NC(=O)c1cccs1)C(=O)c1ccccc1 (centres undefined) | x | x | n | n | x | x | x | x
O=C(NCCNCc1ccccc1)c1ccco1 | n | 69.8 | n | n | 67.6 | n | 49.5 | n | Scp-1 Tm shift=9.6
COc1cc(/C=C2/SC(=S)N(Cc3ccccc3)C2=O)cc(Cl)c1O | n | n | n | n | n | n | x | x
CC(=O)N=c1c(C#N)cc2c(=O)n3cccc(C)c3nc2n1Cc1ccco1 | n | 69.6 | n | n | n | n | n | n
CCCCC[C@@H]1[C@@H]2C(=C(OCC)C[C@@H]3C(=O)N(c4ccccc4)C(=O)[C@H]23)[C@H](c2ccccc2)N1S(=O)(=O)c1ccc(C)cc1 | n | x | n | n | n | n | x | x
SMILES | NadD inh | Scp-1 inhibitor | SUMO1 PPI mod | LMPTP inh | DNMT1 inh | STEP inh | Scp-1 conf | MG interference | others
COc1ccc(N2CC(C(=O)Nc3nc4ccc(F)cc4s3)CC2=O)c(OC)c1 (centres undefined) | n | n | n | n | n | n | n | n
COc1ccc(C(C)=O)cc1CSc1nc2cc(C(=O)O)ccc2c(=O)n1Cc1ccccc1 | n | 51 | n | n | n | n | n | n
Cn1c(NNC(=O)CCC2CCCCC2)cc(=O)n(C)c1=O | n | n | n | n | n | n | n | n
CC(C)C1=CC(=Nc2ccc(S(N)(=O)=O)cc2)C=C(C(C)C)C1=O | n | n | n | n | n | n | x | x
O=c1oc2c(-c3ccc([N+](=O)[O-])cc3)cc(O)cc2s1 | n | 102.9 | 66.6 | n | n | n | 65.7 | n | Scp-1 Tm shift=10.4
O=C(O)CCN1C(=O)c2ccc(NC(=O)c3ccco3)cc2C1=O | n | n | n | n | n | n | x | x
O=C(COC(=O)c1ccc(Cl)c(S(=O)(=O)N2CCCC2)c1)NCc1ccccc1 | n | 50.2 | n | n | n | n | 40.9 | n | Scp-1 Tm shift=n
Cc1cc(C(=O)N/N=C/c2cc(Br)ccc2OC(=O)c2ccccc2)n[nH]1 | n | 94 | n | n | n | n | 64 | n | Scp-1 Tm shift=n
CCc1ccc(N(C(=O)c2csnn2)C(C(=O)NC(C)(C)C)c2cccnc2)cc1 (centres undefined) | n | n | n | n | n | n | x | x
O=C(CSc1nc2ccccc2c(=O)n1Cc1ccco1)NCc1ccco1 | n | 74.4 | n | n | n | n | 74.2 | n | Scp-1 Tm shift=n
Clc1ccc(NNc2ccnc3cc(Cl)ccc23)cc1 | n | n | n | n | n | n | x | x
O=C(Cn1cnc2sc(-c3ccccc3)cc2c1=O)NCc1ccccc1 | n | 83 | n | n | n | n | 62 | n | Scp-1 Tm shift=n
CC(C)c1ccc(NC(=O)C2CCN(S(=O)(=O)c3ccc4c(c3)C(C)(C)C(=O)N4C)CC2)cc1 | n | n | n | n | n | n | x | x
CN(C)S(=O)(=O)c1cccc(NC(=O)COC(=O)/C=C/c2ccco2)c1 | n | 68.3 | n | n | n | n | 40.6 | n | Scp-1 Tm shift=n
